High-throughput results (PubChem BioAssay)
miR-122 sensor: miR-122 inhibition in Huh7 cells | Huh7 miR-122 Renilla luciferase sensor, 48 h; neutral wells = 0, positive control = 100 | activation (reporter increase), % at 12.5 µM | 340,000 compounds, 0.3% hits;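 active means mean replicate activation score at least 90 and every replicate individually at or above 90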;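 further: higher luciferase means less miR-122 activity so hits act as miR-122 inhibitors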
NR2E3 ag-1: agonists of human NR2E3 nuclear receptor; Q9Y5X4; CHO-S Gal4-NCOR/VP16-NR2E3 two-hybrid, luciferase; inhibition of corepressor binding, % at 3.98 µM; 360,000 compounds, 0.35% hits; AID 602229;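 active means inhibition above the mean of all tested compounds plus 3 SD, cut at about 70% in these data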;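 further: higher means lower luciferase signal from less NR2E3 corepressor binding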
Target sequence (Q9Y5X4 whole entry, looked up, the tested form may be a part): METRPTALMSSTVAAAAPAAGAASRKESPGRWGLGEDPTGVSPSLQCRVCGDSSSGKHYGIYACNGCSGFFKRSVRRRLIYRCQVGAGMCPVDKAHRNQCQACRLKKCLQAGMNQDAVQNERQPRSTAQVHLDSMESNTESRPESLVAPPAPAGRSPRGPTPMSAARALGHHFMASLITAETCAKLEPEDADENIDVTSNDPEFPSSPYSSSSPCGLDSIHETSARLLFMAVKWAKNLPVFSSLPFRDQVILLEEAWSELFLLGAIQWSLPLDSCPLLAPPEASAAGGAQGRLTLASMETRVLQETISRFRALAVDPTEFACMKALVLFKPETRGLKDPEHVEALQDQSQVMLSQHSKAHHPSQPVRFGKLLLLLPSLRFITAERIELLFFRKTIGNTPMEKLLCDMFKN
NR2E3 ag-2: agonists of human nuclear receptor NR2E3; GST-NR2E3/biotin-RetCOR TR-FRET, 1536-well; inhibition of corepressor binding, % at 4.78 µM; 320,000 compounds, 0.12% hits; AID 2300;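 active means percent inhibition above the cutoff of mean plus 3 SD of all tested compounds, set per screening campaign, cut at about 20% in these data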
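Material – GST-tagged NR2E3 plus biotinylated RetCOR corepressor · Quantity – NR2E3 fusion 1.35 nM · Times – 5 h incubation at 4 °C · Medium – pH 7.5 Tris-based buffer · Technique – TR-FRET, Eu(K)-anti-GST donor, streptavidin-D2 acceptor, ex 340, em 617/671 nm · Benchmarks – high control biotin, low control 0.6% DMSO · Format – 1536-well plates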
Jurkat NFkB inh: inhibitors of the PMA/ionomycin-induced NF-kB reporter in Jurkat cells. PMA/ionomycin-induced NF-kB luciferase reporter, luminescence. inhibition, % at 4 µM. 330,000 compounds, 0.53% hits. AID 435003; in the data active means inhibition above about 50%
FGF22 binding: shifts melting point of recombinant human FGF22 | 340,000 compounds, 1.5% hits | recombinant FGF22 thermal shift, SYPRO orange fluorescence; percent of sucrose octasulfate shift, DMSO zero | activity (Tm shift, normalised), % at 9.99 µM;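 active means mean Tm shift, scaled 0 neutral to 100 positive control, at about 1.3% or above, every replicate too, limit read from the data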
Target sequence (Q9HCT0 whole entry, looked up): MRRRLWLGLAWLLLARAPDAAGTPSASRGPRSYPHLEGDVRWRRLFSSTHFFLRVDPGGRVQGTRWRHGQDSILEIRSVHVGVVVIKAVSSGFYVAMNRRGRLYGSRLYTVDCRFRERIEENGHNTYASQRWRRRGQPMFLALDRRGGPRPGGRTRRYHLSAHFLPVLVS
697 NFkB inh: inhibitors of the PMA/ionomycin-induced NF-kB reporter in 697 B cells; 697 B-cell NF-kB luciferase reporter, 16 h; inhibition, % at 4 µM; 330,000 compounds, 0.33% hits; in the data active means inhibition above about 35%
NR2E3 ag conf: confirmation of human NR2E3 agonists. shares compounds with NR2E3 ag-1. AID 624378. inhibition, % at 3.98 µM. 2,300 compounds, 51% hits. CHO-S mammalian two-hybrid NR2E3-NCOR, luciferase luminescence;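 active means average inhibition above a cutoff equal to the mean inhibition of all tested compounds plus one SD, cut at about 70% in these data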
GAL4-VP16 luc: reduces GAL4-VP16 reporter signal in NR2E3 counterscreen | inhibition, % at 3.98 µM | shares compounds with NR2E3 ag-1 | 2,300 compounds, 29% hits | CHO-S GAL4-VP16 luciferase reporter, luminescence;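 active means mean inhibition above a cutoff equal to the average over all tested compounds plus one standard deviation, cut at about 70% in these data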;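 further: luciferase from a UAS reporter driven by GAL4-VP16 transactivation; higher means less reporter light so more repression of VP16 activity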
TSA no protein: compound-only SYPRO artifact for FGF22 binders; 1,000 compounds, 2% hits; AC50, µM (highest dose often 38 µM); compound-only SYPRO orange thermal shift counter-screen, no protein; AID 743019; shares compounds with FGF22 binding;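 active means rising signal whose fitted curve reaches the 0.54 level within the top valid dose, showing a melting point, actives reach about 13 µM in these data; inactive means the rest, including activity in the opposite direction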; further: value is where the raw curve crosses a fixed level and not half-maximal
Numbers stand for hits; 0 = inactive; - = not tested or not shown. Compounds with a hit are over-represented: about 2.2% of the library has one in this group of screens.

SMILES | miR-122 sensor | NR2E3 ag-1 | NR2E3 ag-2 | Jurkat NFkB inh | FGF22 binding | 697 NFkB inh | NR2E3 ag conf | GAL4-VP16 luc | others
Cc1c(C(=O)Nc2ccc(OC(F)(F)F)cc2)sc2nc3n(c(=O)c12)CCC3 | 0 | 77 | 0 | 0 | - | 0 | 88 | 0
O=C(Nc1ccc2c(c1)OCO2)c1cc2nc(C3CC3)cc(C(F)(F)F)n2n1 | 0 | 0 | - | - | 0 | - | - | -
CS(=O)(=O)N1N=C(c2ccco2)CC1c1cccc([N+](=O)[O-])c1 (centres undefined) | 0 | 0 | 0 | 0 | 0 | 0 | - | -
O=S(=O)(c1cccc(NC(=S)N2CCN(c3cccc(Cl)c3)CC2)c1)C(F)F | 0 | 0 | 0 | 0 | 0 | 0 | 80.1 | 0
COc1ccc(CNC(=O)C[C@H]2C=C[C@H](NC(=O)c3cccc(F)c3)[C@@H](CO)O2)cc1 | - | - | - | - | 0 | - | - | -
Cc1[nH]oc(=O)c1N=Nc1ccccc1 | 0 | 74.8 | 0 | 0 | - | 0 | 0 | 0
Oc1ccc(Cl)cc1-c1cc(-c2cccc(Br)c2)n[nH]1 | 0 | 0 | 0 | 0 | - | 0 | - | -
Cc1ccccc1Nc1c(-c2ccccn2)nc2ccccn12 | 0 | 76 | 0 | 0 | 0 | 0 | 0 | 0
Cc1ccc(S(=O)(=O)NNC(=O)C2Cc3c(ccc4ccccc34)O2)cc1 (centres undefined) | 0 | 0 | 0 | 0 | - | 0 | 0 | 0
COc1cccc(CN(C)C(=O)c2cccc(S(=O)(=O)N3CCN(Cc4ccccc4)CC3)c2)c1OC | 0 | 0 | - | 0 | 0 | 0 | 0 | 0
CN(C)C(=O)c1ccc(-c2ccc([C@@H]3[C@H](CO)N4CCCCN(C(=O)C5CCC5)C[C@@H]34)cc2)cc1 | 0 | - | - | - | 0 | - | - | -
CC(C)(C)c1ccc(C(=O)N2CCC2(C)C(=O)Nc2cccc(C#N)c2)cc1 (centres undefined) | 0 | 0 | - | - | 0 | - | 0 | 0
C[C@H](CO)N1C[C@H](C)[C@H](CN(C)C(=O)C2CCOCC2)Oc2cc(C3=CCCC3)ccc2S1(=O)=O | 0 | - | - | - | 0 | - | - | -
O=C(Nc1ccc(Cl)cc1)c1cc2c(cc1O)[nH]c1ccccc12 | 0 | 100.7 | 0 | 0 | 0 | 0 | 99.1 | 89.8
Cn1c(O)c(N=NC(=S)Nc2ccccc2F)c2cc(S(=O)(=O)N3CCOCC3)ccc21 | 0 | 0 | - | - | 0 | - | - | -
N#C[C@@H]1[C@H](c2ccc(C#CCC3CCCC3)cc2)[C@H](CO)N1C(=O)CN1CCOCC1 | - | - | - | - | 0 | - | - | -
N#C/C(=C\c1ccc(O)c(Br)c1)C(=O)NCc1ccccc1 | 0 | 0 | 0 | 0 | - | 0 | - | -
CC1CN(C(=S)Nc2ccc(F)cc2F)CC(C)O1 (centres undefined) | - | 0 | 0 | 0 | 0 | 0 | - | -
CC(=O)Nc1ccc(N/C=C/C(=O)c2ccccc2)cc1 | 0 | 0 | 0 | 0 | 0 | 0 | - | -
COc1ccc(CCNC(=O)c2ccc(Cl)cc2)cc1 | 0 | 0 | 0 | 0 | - | 0 | - | -
CC(Sc1nc2ccccc2c(=O)n1CC1CCCO1)C(=O)N(C)Cc1ccccc1 (centres undefined) | 0 | 0 | 0 | 0 | - | 0 | - | -
Fc1ccc(-n2nnnc2-c2cnc(-c3cccs3)nc2C(F)(F)F)cc1 | - | 88.3 | 0 | 0 | - | 0 | 91.6 | 0
COc1cccc(CN(C)C(=O)c2cccc(S(=O)(=O)N3CCN(c4ccccc4)CC3)c2)c1OC | - | 0 | - | - | 0 | - | 81 | 0
Nc1nc2cc3c(cc2cc1C(=O)NCc1ccc(F)cc1)OCO3 | - | 88 | - | - | - | - | 94 | 72
O=C(Nc1cc(F)ccc1F)N1CCCCN2[C@H](C1)[C@H](c1ccc(-c3cncnc3)cc1)[C@@H]2CO | 0 | - | - | - | 0 | - | - | -
SMILES | miR-122 sensor | NR2E3 ag-1 | NR2E3 ag-2 | Jurkat NFkB inh | FGF22 binding | 697 NFkB inh | NR2E3 ag conf | GAL4-VP16 luc | others
COc1cc(C(=O)OCCCc2cc3ccccc3c(=O)o2)cc(OC)c1OC | - | 0 | 0 | 0 | 0 | 0 | - | -
COc1ccc(-c2ccc3n(c2=O)C[C@@H]2[C@@H](CO)[C@H](C(=O)NCC4CC4)[C@H]3N2S(C)(=O)=O)cc1 | 0 | - | - | - | 0 | - | - | -
Cc1noc(C)c1S(=O)(=O)N(C)C[C@@H]1Oc2ccc(NC(=O)Nc3ccc(C(F)(F)F)cc3)cc2CC(=O)N([C@H](C)CO)C[C@@H]1C | 0 | - | - | - | 0 | - | - | -
N#C/C(=N\Nc1ccc(Cl)cc1)C(N)=S | 0 | 0 | 0 | 0 | 0 | 0 | 0 | 0
C[C@H]1CN([C@@H](C)CO)S(=O)(=O)c2ccc(-c3cccc(C(=O)N(C)C)c3)cc2O[C@@H]1CN(C)Cc1ccc2c(c1)OCO2 | 0 | - | - | - | 0 | - | - | -
C[C@H]1CN([C@@H](C)CO)C(=O)c2cccc(NC(=O)c3ccc(-c4nccs4)cc3)c2O[C@H]1CN(C)C(=O)Nc1ccc(F)cc1 | 0 | - | - | - | 0 | - | - | -
Cc1ccc(NC(=S)NNc2ncc(C(F)(F)F)cc2Cl)c(C)c1 | 0 | 0 | 0 | 0 | - | 0 | - | -
O=C(O)c1ccc(NS(=O)(=O)c2ccc(Cl)c(C(=O)Nc3ccccc3)c2)cc1 | 0 | 0 | 0 | 0 | 0 | 0 | - | -
CCOc1ccccc1CNc1ncnc2ccc(-c3c(C)noc3C)cc12 | 0 | 82 | 0 | 0 | 0 | 0 | 81 | 0
CC(=O)N(C)C[C@@H]1Oc2ncc(C#Cc3ccc(F)cc3)cc2C(=O)N([C@H](C)CO)C[C@H]1C | 0 | - | - | - | 0 | - | - | -
CC(C)c1ccc(C(C)NC(=S)NC2CCCCC2)cc1 (centres undefined) | - | 0 | - | 0 | 0 | 0 | 0 | 0
CC(C)CC#Cc1cnc2c(c1)C(=O)N([C@@H](C)CO)C[C@@H](C)[C@H](CN(C)C(=O)c1cccc(F)c1)O2 | 0 | - | - | - | - | - | - | -
Cc1nn(Cc2ccc(Cl)c(Cl)c2)c(C)c1NC(=O)c1sc2ccccc2c1Cl | 0 | 0 | 0 | 0 | - | 0 | 0 | 0
CCC(C)(C)c1ccc(Oc2ccc(N)cc2)cc1 | 0 | 0 | - | - | 0 | - | 0 | 0
CCCOc1c(OC)cccc1C1CC(=O)Nc2cc(OC)c(OC)c(OC)c21 (centres undefined) | 0 | 0 | 0 | 0 | - | 0 | - | -
Cc1ccc2[nH]c3c(N4CCN(Cc5ccccc5)CC4)ncnc3c2c1 | 0 | 79 | 0 | 0 | - | 0 | 88 | 74
CC(C)NC(=O)N(C)C[C@@H]1OCCCC[C@H](C)Oc2ccc(NC(=O)CCCN(C)C)cc2C(=O)N([C@@H](C)CO)C[C@H]1C | 0 | - | - | - | 0 | - | - | -
Cc1onc(-c2ccccc2)c1C(=O)Nc1ncc([N+](=O)[O-])s1 | 0 | 101 | 0 | 0 | 1.9 | 0 | 99 | 81 | TSA no protein=0
CC(C)c1ccc(CNc2nc(NCC3CC3)nc3ccsc23)cc1 | - | 0 | - | - | 0 | - | 0 | 0
COc1ccc(NC(=O)N(C)C[C@@H]2Oc3ncc(C#C[C@@H](C)O)cc3C(=O)N([C@H](C)CO)C[C@@H]2C)cc1 | 0 | - | - | - | 0 | - | - | -
CC(C)c1nnc(NC(=O)c2ccc3c(c2)OCO3)s1 | - | 0 | 0 | 0 | 0 | 0 | - | -
